pIC50: −log10 of the molar value. Activity calls are given as the source filed them. The calls are words filed in the database; no cut-off is given here.
Assays:
Cytochrome P450 2C9 = Cytochrome P450 2C9 (Homo sapiens, UniProt P11712); assay: Inhibition of CYP2C9 in human liver microsomes using diclofenac sodium salt as substrate incubated for 20 mins in presence of NADPH by LC-MS/MS analysis; assay type: ADME
[1] = Oral bioavailability in dog at 2 mg/kg; assay type: ADME, organism-based, Canis lupus familiaris; conditions: in vivo
[2] = Terminal half life in cynomolgus monkey at 0.5 mg/kg, iv; assay type: ADME, organism-based, Macaca fascicularis; conditions: in vivo, read-out: beta t1/2 (converted)
CYP3A4 = CYP3A4 (Homo sapiens, UniProt P08684); assay: Ratio of IC50 for time-dependent inhibition of CYP3A4 in human liver microsomes using midazolam hydrochloride as substrate in presence of NADPH to IC50 for time-dependent inhibition of CYP3A4 in human liver microsomes using midazolam hydrochloride as substrate absence of NADPH; conditions: probe midazolam hydrochloride, read-out: Ratio IC50
Sequence of CYP3A4 (P08684 whole entry): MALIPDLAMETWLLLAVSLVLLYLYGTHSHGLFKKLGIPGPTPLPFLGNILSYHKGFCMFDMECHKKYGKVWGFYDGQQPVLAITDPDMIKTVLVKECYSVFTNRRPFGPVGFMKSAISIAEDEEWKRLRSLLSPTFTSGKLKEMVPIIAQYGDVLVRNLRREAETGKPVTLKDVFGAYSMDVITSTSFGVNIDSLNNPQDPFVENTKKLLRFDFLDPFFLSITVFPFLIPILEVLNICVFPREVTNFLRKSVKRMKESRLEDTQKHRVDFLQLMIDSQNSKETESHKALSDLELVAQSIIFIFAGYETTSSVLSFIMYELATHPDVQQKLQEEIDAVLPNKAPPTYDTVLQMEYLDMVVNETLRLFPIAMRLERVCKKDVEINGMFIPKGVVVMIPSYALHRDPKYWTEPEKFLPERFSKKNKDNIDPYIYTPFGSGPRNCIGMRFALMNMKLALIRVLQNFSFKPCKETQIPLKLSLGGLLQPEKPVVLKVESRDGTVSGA

[3] = target: Atypical chemokine receptor 3 (Homo sapiens) (UniProt P25106); assay: Antagonist activity at human CXCR7 assessed as inhibition of CXCL12-induced beta arrestin2 recruitment at 500 nM preincubated for 30 mins followed by CXCL12 stimulation and measured after 90 to 180 mins by pathhunter assay
Sequence of Atypical chemokine receptor 3 (Homo sapiens) (P25106 whole entry): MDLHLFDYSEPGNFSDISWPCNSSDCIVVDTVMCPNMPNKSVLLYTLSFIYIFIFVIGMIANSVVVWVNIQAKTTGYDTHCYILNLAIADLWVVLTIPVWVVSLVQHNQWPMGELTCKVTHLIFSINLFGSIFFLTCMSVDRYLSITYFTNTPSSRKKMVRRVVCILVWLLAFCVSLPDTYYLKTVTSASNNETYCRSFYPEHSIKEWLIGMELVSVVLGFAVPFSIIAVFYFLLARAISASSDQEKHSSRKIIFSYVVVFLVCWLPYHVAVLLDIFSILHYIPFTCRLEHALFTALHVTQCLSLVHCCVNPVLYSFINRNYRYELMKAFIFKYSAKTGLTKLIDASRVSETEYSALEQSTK

Panc02 [4] = assay: Antitumor activity against mouse Panc02 cells allografted in C57BL/6 mouse assessed as reduction in tumor growth at 50 mg/kg, po qd for 38 days in presence of anti-CTLA-4; assay type: functional, organism-based
Outline: (§1)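 Pan02-OVA syngeneic tumor model. Compound given 50 mg/kg PO QD on a therapeutic schedule, alone or combined with anti-CTLA-4 antibody; tumor growth tracked. Groups compared by two-tailed t-test.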

[5] = target: T1, C-C chemokine receptor type 4 (Homo sapiens, UniProt P51679); assay: Antagonist activity at human CCR4 expressed in rat chem-5 cells assessed as inhibition of CCL22-induced calcium flux measured at 2.5 secs time interval for 45 secs by calcium 6 dye-based FLIPR assay; assay type: functional, cell-based
T1 sequence (P51679 whole entry): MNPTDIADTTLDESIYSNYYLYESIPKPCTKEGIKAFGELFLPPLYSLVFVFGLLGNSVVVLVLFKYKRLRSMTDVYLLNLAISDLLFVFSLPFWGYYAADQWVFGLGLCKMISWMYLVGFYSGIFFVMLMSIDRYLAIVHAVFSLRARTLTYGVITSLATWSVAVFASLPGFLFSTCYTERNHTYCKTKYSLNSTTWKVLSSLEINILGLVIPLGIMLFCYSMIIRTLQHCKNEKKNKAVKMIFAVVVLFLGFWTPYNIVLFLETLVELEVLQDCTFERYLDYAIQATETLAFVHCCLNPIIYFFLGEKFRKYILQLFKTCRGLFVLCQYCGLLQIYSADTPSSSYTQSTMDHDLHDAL
Outline: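 Primary calcium flux assay for CCR4 antagonism, run in the absence of serum.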

[6] = Volume of distribution at steady state in mouse at 0.5 mg/kg, iv; assay type: ADME, organism-based; conditions: in vivo, read-out: Vdss
[7] = target: C-X-C chemokine receptor type 4 (Homo sapiens) (UniProt P61073); assay: Antagonist activity at human Gi/G0-coupled CXCR4 assessed as inhibition of CXCL12-induced beta arrestin2 recruitment at 500 nM preincubated for 30 mins followed by CXCL12 stimulation and measured after 90 to 180 mins by pathhunter assay
Sequence of C-X-C chemokine receptor type 4 (Homo sapiens) (P61073 whole entry): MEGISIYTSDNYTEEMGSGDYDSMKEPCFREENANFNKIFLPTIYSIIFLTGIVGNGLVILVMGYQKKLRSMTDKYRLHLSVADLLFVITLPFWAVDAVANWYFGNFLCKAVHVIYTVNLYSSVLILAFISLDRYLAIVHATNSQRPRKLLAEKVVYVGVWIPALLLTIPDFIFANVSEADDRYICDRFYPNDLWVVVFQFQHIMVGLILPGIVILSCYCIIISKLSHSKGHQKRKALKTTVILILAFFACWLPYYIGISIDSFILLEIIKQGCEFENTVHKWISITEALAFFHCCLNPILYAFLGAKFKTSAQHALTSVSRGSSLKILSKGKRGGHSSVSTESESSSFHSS

Cytochrome P450 2C19 = Cytochrome P450 2C19 (Homo sapiens, UniProt P33261); assay: Inhibition of CYP2C19 in human liver microsomes using S-mephenytoin as substrate incubated for 20 mins in presence of NADPH by LC-MS/MS analysis; assay type: ADME
Sequence of Cytochrome P450 2C19 (P33261 whole entry): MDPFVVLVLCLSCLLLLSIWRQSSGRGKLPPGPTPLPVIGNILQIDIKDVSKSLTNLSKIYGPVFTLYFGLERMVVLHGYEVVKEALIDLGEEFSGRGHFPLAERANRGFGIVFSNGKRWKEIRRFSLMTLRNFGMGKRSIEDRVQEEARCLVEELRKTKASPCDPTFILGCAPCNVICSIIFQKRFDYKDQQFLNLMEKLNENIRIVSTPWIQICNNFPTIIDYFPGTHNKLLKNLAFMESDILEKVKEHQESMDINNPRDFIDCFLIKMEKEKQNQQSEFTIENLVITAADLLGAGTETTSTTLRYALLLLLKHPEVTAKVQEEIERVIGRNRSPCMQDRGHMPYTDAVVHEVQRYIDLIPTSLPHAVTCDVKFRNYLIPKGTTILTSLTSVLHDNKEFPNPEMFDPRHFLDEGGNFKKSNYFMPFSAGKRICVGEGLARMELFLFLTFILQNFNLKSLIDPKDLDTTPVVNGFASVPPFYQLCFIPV

[8] = Metabolic stability in human hepatocytes assessed as parent compound remaining at 1 uM after 60 mins by LC-MS/MS analysis; assay type: ADME, cell-based, Hepatocyte; conditions: read-out: Stability
Outline: (§2)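 Hepatocytes (human or rat). Compound incubated for 60 min; value is % parent remaining.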

[9] = Metabolic stability in rat hepatocytes assessed as parent compound remaining at 1 uM after 60 mins by LC-MS/MS analysis; assay type: ADME, cell-based, Hepatocyte; conditions: read-out: Stability; outline: as §2
[10] = Oral bioavailability in cynomolgus monkey at 2 mg/kg; assay type: ADME, organism-based, Macaca fascicularis; conditions: in vivo
[11] = target: C-X-C chemokine receptor type 6 (Homo sapiens) (UniProt O00574); assay: Antagonist activity at human Gi/G0-coupled CXCR6 assessed as inhibition of CXCL16-induced beta arrestin2 recruitment at 500 nM preincubated for 30 mins followed by CXCL16 stimulation and measured after 90 to 180 mins by pathhunter assay
Sequence of C-X-C chemokine receptor type 6 (Homo sapiens) (O00574 whole entry, looked up): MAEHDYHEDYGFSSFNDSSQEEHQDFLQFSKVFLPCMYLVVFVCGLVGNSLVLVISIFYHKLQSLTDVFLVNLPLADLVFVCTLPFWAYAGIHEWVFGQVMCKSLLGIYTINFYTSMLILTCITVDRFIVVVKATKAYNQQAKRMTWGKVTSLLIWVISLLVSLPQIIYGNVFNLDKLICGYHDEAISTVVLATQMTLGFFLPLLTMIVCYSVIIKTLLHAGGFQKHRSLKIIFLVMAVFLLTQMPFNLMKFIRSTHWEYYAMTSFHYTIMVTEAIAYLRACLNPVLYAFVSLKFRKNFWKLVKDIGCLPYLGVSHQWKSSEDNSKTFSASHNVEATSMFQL

[12] = Half life in mouse at 0.5 mg/kg, iv; assay type: ADME, organism-based; conditions: in vivo
Panc02 [13] = assay: Antitumor activity against mouse Panc02 cells allografted in C57BL/6 mouse assessed as reduction in tumor growth at 50 mg/kg, po qd for 38 days; assay type: functional, organism-based; outline: as §1
[14] = target: C-C chemokine receptor type 2 (Homo sapiens) (UniProt P41597); assay: Antagonist activity at human Gi/G0-coupled […]-induced beta arrestin2 recruitment at 500 nM preincubated for 30 mins […] and measured after 90 to 180 mins by pathhunter assay
Sequence of C-C chemokine receptor type 2 (Homo sapiens) (P41597 whole entry, looked up): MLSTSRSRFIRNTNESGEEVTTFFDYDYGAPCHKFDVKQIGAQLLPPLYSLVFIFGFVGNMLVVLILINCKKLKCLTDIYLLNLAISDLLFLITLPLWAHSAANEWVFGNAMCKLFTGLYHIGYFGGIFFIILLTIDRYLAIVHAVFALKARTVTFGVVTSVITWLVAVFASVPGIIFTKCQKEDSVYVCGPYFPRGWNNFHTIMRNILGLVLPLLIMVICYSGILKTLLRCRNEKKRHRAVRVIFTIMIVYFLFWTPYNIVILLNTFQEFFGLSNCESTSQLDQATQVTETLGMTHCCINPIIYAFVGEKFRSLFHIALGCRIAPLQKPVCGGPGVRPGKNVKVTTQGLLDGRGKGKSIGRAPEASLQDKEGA

[15] = target: C-X-C chemokine receptor type 3 (Homo sapiens) (UniProt P49682); assay: Antagonist activity at human Gi/G0-coupled CXCR3 assessed as inhibition of CXCL11-induced beta arrestin2 recruitment at 500 nM preincubated for 30 mins followed by CXCL11 stimulation and measured after 90 to 180 mins by pathhunter assay
Sequence of C-X-C chemokine receptor type 3 (Homo sapiens) (P49682 whole entry): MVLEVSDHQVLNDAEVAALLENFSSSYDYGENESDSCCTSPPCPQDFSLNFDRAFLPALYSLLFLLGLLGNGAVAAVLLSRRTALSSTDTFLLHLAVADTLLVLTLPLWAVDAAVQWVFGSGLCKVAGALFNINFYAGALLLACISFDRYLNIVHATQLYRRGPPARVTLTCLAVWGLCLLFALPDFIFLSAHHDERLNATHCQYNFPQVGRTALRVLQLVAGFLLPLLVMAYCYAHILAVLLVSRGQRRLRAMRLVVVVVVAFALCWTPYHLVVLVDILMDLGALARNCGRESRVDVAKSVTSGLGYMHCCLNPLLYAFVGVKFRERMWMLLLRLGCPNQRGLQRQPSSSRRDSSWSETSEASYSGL

CT26 = assay: Antitumor activity against mouse CT26 cells allografted in Balb/c mouse assessed as reduction in tumour volume at 50 mg/kg, po qd for 28 days starting from 3 days post inoculation measured twice weekly in presence of checkpoint inhibitor anti-PD-L1; assay type: functional, organism-based
Cytochrome P450 3A4 = Cytochrome P450 3A4 (Homo sapiens, UniProt P08684); assay: Inhibition of CYP3A4 in human liver microsomes using midazolam hydrochloride as substrate incubated for 20 mins in presence of NADPH by LC-MS/MS analysis; assay type: ADME
Sequence of Cytochrome P450 3A4 (P08684 whole entry): as the sequence (P08684 whole entry) above

[16] = target: C-C chemokine receptor type 4 (Homo sapiens) (UniProt P51679); assay: Antagonist activity at human Gi/G0-coupled CCR4 receptor expressed in CHO-K1 cells assessed as inhibition of CCL22-induced beta arrestin2 recruitment at 500 nM preincubated for 30 mins followed by CCL22 stimulation and measured after 90 to 180 mins by pathhunter assay; assay type: cell-based
[17] = Half life in dog at 0.5 mg/kg, iv; assay type: ADME, organism-based, Canis lupus familiaris; conditions: in vivo
[18] = target: C-C chemokine receptor type 3 (Homo sapiens) (UniProt P51677); assay: Antagonist activity at human Gi/G0-coupled CCR3 receptor expressed in CHO-K1 cells assessed as inhibition of CCL13-induced beta arrestin2 recruitment at 500 nM preincubated for 30 mins followed by CCL13 stimulation and measured after 90 to 180 mins by pathhunter assay; assay type: cell-based
Sequence of C-C chemokine receptor type 3 (Homo sapiens) (P51677 whole entry): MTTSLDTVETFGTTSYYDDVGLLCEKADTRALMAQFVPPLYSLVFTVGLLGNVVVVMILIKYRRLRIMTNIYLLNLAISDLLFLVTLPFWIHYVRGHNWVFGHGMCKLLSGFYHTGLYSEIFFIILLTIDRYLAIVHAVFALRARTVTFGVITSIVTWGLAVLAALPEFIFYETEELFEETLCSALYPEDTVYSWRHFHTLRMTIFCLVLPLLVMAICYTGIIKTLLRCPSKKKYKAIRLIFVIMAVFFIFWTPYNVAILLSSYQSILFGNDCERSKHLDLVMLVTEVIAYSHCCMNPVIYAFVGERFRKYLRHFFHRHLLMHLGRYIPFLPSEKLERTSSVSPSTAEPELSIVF

[19] = Oral bioavailability in mouse at 2 mg/kg; assay type: ADME, organism-based; conditions: in vivo
Cytochrome P450 1A2 = Cytochrome P450 1A2 (Homo sapiens, UniProt P05177); assay: Inhibition of CYP1A2 in human liver microsomes using phenacetin as substrate incubated for 20 mins in presence of NADPH by LC-MS/MS analysis; assay type: ADME
Sequence of Cytochrome P450 1A2 (P05177 whole entry): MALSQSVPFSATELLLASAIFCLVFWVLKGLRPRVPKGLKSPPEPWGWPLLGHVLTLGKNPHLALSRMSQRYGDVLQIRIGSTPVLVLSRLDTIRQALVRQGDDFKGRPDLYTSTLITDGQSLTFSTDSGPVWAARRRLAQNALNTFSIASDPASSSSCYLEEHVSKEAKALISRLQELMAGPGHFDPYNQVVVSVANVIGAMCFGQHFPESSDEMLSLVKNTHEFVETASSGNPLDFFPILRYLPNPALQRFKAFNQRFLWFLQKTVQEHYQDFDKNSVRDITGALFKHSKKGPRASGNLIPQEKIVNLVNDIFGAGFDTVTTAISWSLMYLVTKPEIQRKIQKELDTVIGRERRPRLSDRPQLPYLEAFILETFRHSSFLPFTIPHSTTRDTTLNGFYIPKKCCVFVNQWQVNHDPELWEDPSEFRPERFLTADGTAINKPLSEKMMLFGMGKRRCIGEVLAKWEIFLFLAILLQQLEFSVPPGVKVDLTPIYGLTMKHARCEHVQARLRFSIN

[20] = target: CX3C chemokine receptor 1 (Homo sapiens) (UniProt P49238); assay: Antagonist activity at human Gi/G0-coupled CX3CR1 expressed in CHOK1 cells assessed as inhibition of CX3CL1-induced beta arrestin2 recruitment at 500 nM preincubated for 30 mins followed by CX3CL1 stimulation and measured after 90 to 180 mins by pathhunter assay; assay type: cell-based; conditions: CHO-K1
Sequence of CX3C chemokine receptor 1 (Homo sapiens) (P49238 whole entry): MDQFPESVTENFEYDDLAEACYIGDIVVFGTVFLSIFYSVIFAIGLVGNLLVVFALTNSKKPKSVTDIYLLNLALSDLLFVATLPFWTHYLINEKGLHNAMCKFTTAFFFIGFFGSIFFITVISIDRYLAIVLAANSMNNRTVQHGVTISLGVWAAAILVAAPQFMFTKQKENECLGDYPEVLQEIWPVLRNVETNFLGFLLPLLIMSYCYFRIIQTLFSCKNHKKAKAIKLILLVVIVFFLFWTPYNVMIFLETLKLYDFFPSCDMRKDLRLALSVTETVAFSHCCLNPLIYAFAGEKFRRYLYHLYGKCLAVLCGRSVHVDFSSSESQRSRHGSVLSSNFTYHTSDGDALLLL

Sequence of Cytochrome P450 2C9 (P11712 whole entry): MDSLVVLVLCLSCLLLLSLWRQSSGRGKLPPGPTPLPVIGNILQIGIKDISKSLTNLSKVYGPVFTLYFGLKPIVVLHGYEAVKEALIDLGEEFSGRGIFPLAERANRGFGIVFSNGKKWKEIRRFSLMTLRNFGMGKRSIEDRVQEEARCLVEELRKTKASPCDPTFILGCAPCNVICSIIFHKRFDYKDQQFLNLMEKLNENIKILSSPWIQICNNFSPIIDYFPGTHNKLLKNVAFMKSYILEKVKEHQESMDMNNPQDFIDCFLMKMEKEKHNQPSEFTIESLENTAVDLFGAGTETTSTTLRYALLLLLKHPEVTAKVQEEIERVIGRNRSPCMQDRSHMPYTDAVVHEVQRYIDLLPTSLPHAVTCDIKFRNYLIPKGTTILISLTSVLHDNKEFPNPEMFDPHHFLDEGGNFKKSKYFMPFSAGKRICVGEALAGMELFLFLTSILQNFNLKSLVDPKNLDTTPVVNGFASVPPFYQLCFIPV

With `C[C@H](c1ccc(Cl)cc1Cl)n1nc(C#N)c2ncc(N3CC([C@H]4CCCN(CCO)C4)C3)nc21` as the molecule, how does the pIC50 (Cytochrome P450 2C9) read?
The pIC50 was under 4.40.

What about the bioavailability [1] of the same molecule?
The bioavailability was 44%.

What about the half-life [2] of the same molecule?
The half-life was 10.7 h.

What about the IC50 shift (CYP3A4) of the same molecule?
Its IC50 shift is 1.2.

And the Activity [3]?
The Activity was “inactive”.

What about the Activity (Panc02 [4]) of the same molecule?
Its Activity is “Active”.

And the pIC50 [5]?
Its pIC50 is 7.66.

What about the Vd [6] of the same molecule?
Its Vd is 5.2 L/kg.

What about the Activity [7] of the same molecule?
Its Activity is “inactive”.

And the pIC50 (Cytochrome P450 2C19)?
Its pIC50 is under 4.40.

What about the remaining at 1 h, 1 µM [8] of the same molecule?
The remaining at 1 h, 1 µM was 91%.

And the remaining at 1 h, 1 µM [9]?
Its remaining at 1 h, 1 µM is 73%.

And the bioavailability [10]?
The bioavailability was 41%.

And the Activity [11]?
The Activity was “inactive”.

What about the half-life [12] of the same molecule?
The half-life was 6.9 h.

What about the Activity (Panc02 [13]) of the same molecule?
Its Activity is “Active”.

What about the Activity [14] of the same molecule?
Its Activity is “inactive”.

What about the Activity [15] of the same molecule?
The Activity was “inactive”.

And the Activity (CT26)?
Its Activity is “Active”.

And the pIC50 (Cytochrome P450 3A4)?
Its pIC50 is under 4.40.

What about the Activity [16] of the same molecule?
Its Activity is “Active”.

What about the half-life [17] of the same molecule?
Its half-life is 12.7 h.

What about the Activity [18] of the same molecule?
The Activity was “inactive”.

What about the bioavailability [19] of the same molecule?
Its bioavailability is 29%.

And the pIC50 (Cytochrome P450 1A2)?
The pIC50 was under 4.40.

And the Activity [20]?
The Activity was “inactive”.
